{"source": "ChEMBL document CHEMBL5712908", "about": "“A genome-wide RNAi screen reveals essential therapeutic targets of breast cancer stem cells” (2019)", "key": {"Breast cancer cell line [1]": {"tested_on": "Breast cancer cell line", "assay": "Antitumor activity against human reimplanted CRCM494 negative breast cancer cells orthotopically xenografted in NSG mouse model of PDX assessed as reduction tumor volume at 50 mg/kg, ip 5 out of 7 for 2 weeks by limiting dilation analysis", "type": "functional, organism-based", "outline": "(§1)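 After 2 weeks of i.p. treatment (3 mg/kg daily or 50 mg/kg 5 of 7 days), dissociated PDX tumour cells reimplanted into secondary NSG mice at 50, 500 or 5,000 cells. A mouse counted as tumour-bearing once a tumour reached 10 mm. bCSC frequency per 10,000 cells estimated by ELDA; pairwise chi-square test.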"}, "Breast cancer cell line [2]": {"tested_on": "Breast cancer cell line", "assay": "Synergistic antitumor activity against patient-derived breast cancer cells orthotopically xenografted in NSG mouse model of PDX assessed as reduction in Ki67 cells at 50 mg/kg, ip 5 out of 7 for 2 weeks cotreated with salinomycin by Immunostaining analysis", "type": "functional, organism-based", "conditions": "Homo sapiens", "outline": "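Paraffin sections of treated PDX tumours deparaffinised and subjected to antigen retrieval in citrate buffer pH 6. Peroxidase staining with ready-to-use Ki67 or cleaved caspase-3 antibody, DAB substrate, haematoxylin counterstain. Proportion of positive cells quantified; n = 3; t-test.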"}, "SUM-159-PT [3]": {"tested_on": "SUM-159-PT", "assay": "Induction of apoptosis in human SUM159 cells expressing ALDHbr upto 100 uM incubated for 72 hrs by ALDEFLUOR/YO-PRO-3/ Hoechst 33342 staining based high content imaging microscopic analysis", "type": "functional, cell-based", "outline": "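SUM159 at 3,000 cells/well on collagen plates, dosed at 6, 24 and 48 h post-seeding; 0.1% DMSO negative control, cisplatin positive control. At 72 h stained 30 min at 37°C with ALDEFLUOR, YO-PRO-3 and Hoechst 33342, then imaged ice-cold. YO-PRO-3-positive nuclei (above untreated signal) counted over total cells, per ALDHbr/ALDH- subpopulation; n = 6.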"}, "Breast cancer cell line [4]": {"tested_on": "Breast cancer cell line", "assay": "Synergistic antitumor activity against human CRCM434 negative breast cancer cells xenografted in NSG mouse model of PDX assessed as reduction metastasis formation in liver at 50 mg/kg, ip 5 out of 7 for 2 weeks cotreated with salinomycin", "type": "functional, organism-based", "outline": "(§2)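 Luciferase-expressing PDX cells sorted H2Kd⁻ and viable, 100,000 in 100 μl PBS injected in NSG tail vein. From the next day, salinomycin 3 mg/kg i.p. daily and/or JQ1 50 mg/kg i.p. 5 of 7 days for 2 weeks. Lungs and liver imaged by bioluminescence after i.p. luciferin 30 mg/kg; normalised photon flux; 10 mice/group; Wilcoxon test.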"}, "Breast cancer cell line [5]": {"tested_on": "Breast cancer cell line", "assay": "Antitumor activity against human CRCM404 negative breast cancer cells orthotopically xenografted in NSG mouse model of PDX assessed as reduction ALDHbr cells at 50 mg/kg, ip 5 out of 7 for 2 weeks by LSR2 cytometer analysis", "type": "functional, organism-based", "outline": "(§3)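 Chemo-naïve triple-negative PDX cells injected at 100,000 per fat pad, two fat pads per NSG mouse. At ~80 mm³ tumours, mice received i.p. 3 mg/kg daily for 14 days or 50 mg/kg 5 of 7 days for 2 weeks; placebo was DMSO/HPCD 10% (1:9). Five mice (10 tumours) per group. Tumour growth monitored; after 2 weeks tumours dissociated, mouse cells excluded via anti-H2Kd, ALDHbr measured by ALDEFLUOR flow cytometry and normalised to vehicle.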"}, "Breast cancer cell line [6]": {"tested_on": "Breast cancer cell line", "assay": "Antitumor activity against human reimplanted CRCM404 negative breast cancer cells orthotopically xenografted in NSG mouse model of PDX assessed as reduction tumor volume at 50 mg/kg, ip 5 out of 7 for 2 weeks by limiting dilation analysis", "type": "functional, organism-based", "outline": "as §1"}, "Breast cancer cell line [7]": {"tested_on": "Breast cancer cell line", "assay": "Antitumor activity against human CRCM494 negative breast cancer cells orthotopically xenografted in NSG mouse model of PDX assessed as reduction in tumor volume at 50 mg/kg, ip 5 out of 7 for 2 weeks", "type": "functional, organism-based", "outline": "as §3"}, "Breast cancer cell line [8]": {"tested_on": "Breast cancer cell line", "assay": "Synergistic antitumor activity against human CRCM404 negative breast cancer cells xenografted in NSG mouse model of PDX assessed as reduction metastasis formation in liver at 50 mg/kg, ip 5 out of 7 for 2 weeks cotreated with salinomycin", "type": "functional, organism-based", "outline": "as §2"}, "Breast cancer cell line [9]": {"tested_on": "Breast cancer cell line", "assay": "Synergistic antitumor activity against human CRCM494 negative breast cancer cells orthotopically xenografted in NSG mouse model of PDX assessed as reduction ALDHbr cells at 50 mg/kg, ip 5 out of 7 for 2 weeks cotreated with salinomycin by LSR2 cytometer analysis", "type": "functional"}, "Breast cancer cell line [10]": {"tested_on": "Breast cancer cell line", "assay": "Antitumor activity against human CRCM434 negative breast cancer cells orthotopically xenografted in NSG mouse model of PDX assessed as reduction in tumor volume at 50 mg/kg, ip 5 out of 7 for 2 weeks", "type": "functional, organism-based", "outline": "as §3"}, "Breast cancer cell line [11]": {"tested_on": "Breast cancer cell line", "assay": "Synergistic antitumor activity against human reimplanted CRCM404 negative breast cancer cells orthotopically xenografted in NSG mouse model of PDX assessed as reduction tumor volume at 50 mg/kg, ip 5 out of 7 for 2 weeks cotreated with salinomycin by limiting dilation analysis", "type": "functional, organism-based"}, "Breast cancer cell line [12]": {"tested_on": "Breast cancer cell line", "assay": "Antitumor activity against patient-derived breast cancer cells orthotopically xenografted in NSG mouse model of PDX assessed as reduction in Ki67 cells at 50 mg/kg, ip 5 out of 7 for 2 weeks by Immunostaining analysis", "type": "functional, organism-based", "conditions": "Homo sapiens", "outline": "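Paraffin sections of PDX tumours from 2-week-treated mice. Citrate pH 6 antigen retrieval, then Ki67 immunoperoxidase staining with DAB and haematoxylin counterstain. Proportion of Ki67+ cells quantified; n = 3; t-test.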"}, "SUM-159-PT [13]": {"tested_on": "SUM-159-PT", "assay": "Anticancer activity against human SUM159 cells assessed as decrease in primary tumor sphere formation incubated for 72 hrs by Extreme limiting dilution analysis", "type": "functional, cell-based", "outline": "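Cells drug-treated in adherent culture for 72 h, then plated as single cells in ultra-low attachment 96-well plates in serum-free mammary epithelium basal medium. Plating at 25/10/5/3/2/1 cells per well, 18–36 wells per condition. Wells with ≥1 sphere after 10 days scored positive. Secondary spheres were made by dissociating primary spheres. Frequency by ELDA; n = 4; pairwise chi-square test.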"}, "SUM149PT [14]": {"tested_on": "SUM149PT", "assay": "Anticancer activity against human SUM149 cells assessed as ALDHbr cells at 1 mM by LSR2 cytometer (reference value: 4.8%)", "type": "functional", "parameters": "dose or concentration left out as unconfirmed"}, "SUM149PT [15]": {"tested_on": "SUM149PT", "assay": "Synergistic anticancer activity against human SUM149 cells assessed as decrease in docetaxel induced ALDHbr cells at 62 nM in presence of salinomycin by LSR2 cytometer analysis", "type": "functional, cell-based", "outline": "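SUM159 or SUM149 cells treated 72 h in adherent conditions; docetaxel combined with other drugs at 2 nM; combination doses chosen from synergy distributions (Sal/JQ1 62 nM/62 nM). ALDEFLUOR staining with DEAB control, flow cytometry on LSR2. n = 8; Student's t-test; mean ± SD.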"}, "SUM-159-PT [16]": {"tested_on": "SUM-159-PT", "assay": "Synergistic anticancer activity against human SUM159 cells assessed as decrease in primary tumor sphere formation at 62 nM incubated for 72 hrs in presence of salinomycin by Extreme limiting dilution analysis", "type": "functional", "outline": "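72 h adherent pretreatment (Sal/JQ1 62 nM/62 nM; docetaxel added at 2 nM where used), then single cells plated in ultra-low attachment 96-well plates in serum-free mammary epithelium basal medium at 25/10/5/3/2/1 cells/well (18–36 wells/condition). Wells with ≥1 sphere after 10 days scored positive; sphere-forming frequency by ELDA. Secondary spheres from dissociated primary spheres. n = 4; pairwise chi-square.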"}, "Breast cancer cell line [17]": {"tested_on": "Breast cancer cell line", "assay": "Synergistic antitumor activity against human CRCM404 negative breast cancer cells xenografted in NSG mouse model of PDX assessed as reduction metastasis formation in lung at 50 mg/kg, ip 5 out of 7 for 2 weeks cotreated with salinomycin", "type": "functional, organism-based", "outline": "as §2"}}, "note": "Calls of active or inactive are those of the source. No cut-off for these calls is given here."}
{"compound": "Cc1sc2c(c1C)C(c1ccc(Cl)cc1)=N[C@@H](CC(=O)OC(C)(C)C)c1nnc(C)n1-2", "values": [{"measurement": "Activity", "setting": "Breast cancer cell line [1]", "value": "Active"}, {"measurement": "Activity", "setting": "Breast cancer cell line [2]", "value": "Active"}, {"measurement": "Activity", "setting": "SUM-159-PT [3]", "value": "Active"}, {"measurement": "Activity", "setting": "Breast cancer cell line [4]", "value": "Active"}, {"measurement": "Activity", "setting": "Breast cancer cell line [5]", "value": "Active"}, {"measurement": "Activity", "setting": "Breast cancer cell line [6]", "value": "Active"}, {"measurement": "Activity", "setting": "Breast cancer cell line [7]", "value": "Active"}, {"measurement": "Activity", "setting": "Breast cancer cell line [8]", "value": "Active"}, {"measurement": "fold change (FC)", "setting": "Breast cancer cell line [9]", "value": 2}, {"measurement": "Activity", "setting": "Breast cancer cell line [10]", "value": "Active"}, {"measurement": "Activity", "setting": "Breast cancer cell line [11]", "value": "Active"}, {"measurement": "Activity", "setting": "Breast cancer cell line [12]", "value": "Active"}, {"measurement": "Activity", "setting": "SUM-159-PT [13]", "value": "Active"}, {"measurement": "Activity", "setting": "SUM149PT [14]", "value": 1.2, "unit": "%"}, {"measurement": "Activity", "setting": "SUM149PT [15]", "value": "Active"}, {"measurement": "fold change (FC)", "setting": "SUM-159-PT [16]", "value": 2.4}, {"measurement": "Activity", "setting": "Breast cancer cell line [17]", "value": "Active"}]}
